Legend:
Format in all cases: functional
[1] = system: Malme-3M; test: Growth inhibition of human MALME-3M cells assessed as cell viability at 100 uM incubated for 48 hrs by sulforhodamine B assay; conditions: read-out: Activity
[2] = system: KM12; test: Growth inhibition of human KM12 cells assessed as cell viability at 1 uM incubated for 48 hrs by sulforhodamine B assay; conditions: KM12, 48 h, read-out: Activity
[3] = system: SR; test: Growth inhibition of human SR cells incubated for 48 hrs by sulforhodamine B assay
Procedure, shortened: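 NCI-60 five-dose SRB assay. Cells were exposed for 48 h to tenfold dilutions of 0.01, 0.1, 1, 10 and 100 µM, in RPMI 1640 with 5% FBS. Plates fixed with TCA at the time of drug addition served as the time-zero reference. GI50 is the concentration giving a 50% reduction in net growth. TGI is total growth inhibition. LC50 is a net 50% loss of the initial cells.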

[4] = system: A549; test: Growth inhibition of human A549/ATCC cells assessed as cell viability at 100 uM incubated for 48 hrs by sulforhodamine B assay; conditions: A549, 48 h, read-out: Activity
Procedure, shortened: (§1)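 NCI-60 five-dose mode: five tenfold dilutions (0.01, 0.1, 1, 10, 100 µM) are applied for 48 h to cells in RPMI 1640 with 5% FBS at 37 °C. Endpoint is TCA fixation with sulforhodamine B read at 515 nm. % growth comes from the 0 h and control absorbances. GI50 is the concentration giving a 50% reduction in net cell growth.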

[5] = system: HOP-92; test: Growth inhibition of human HOP92 cells assessed as cell viability at 100 uM incubated for 48 hrs by sulforhodamine B assay; conditions: HOP-92, 48 h, read-out: Activity
[6] = system: NCI/ADR-RES; test: Growth inhibition of human NCI/ADR-RES cells incubated for 48 hrs by sulforhodamine B assay
Procedure, shortened: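 NCI-60 five-dose SRB assay in RPMI 1640 with 5% FBS, 37 °C, 5% CO2. Compound given at five tenfold dilutions, 0.01–100 µM, for 48 h. Adherent cells fixed with TCA, suspension cells with 16% final TCA. Bound SRB read at 515 nm and growth calculated against time-zero and untreated controls. GI50 taken from dose–response curves as the concentration giving a 50% decrease in net cell growth.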

[7] = system: OVCAR-8; test: Growth inhibition of human OVCAR8 cells assessed as cell viability at 1 uM incubated for 48 hrs by sulforhodamine B assay; conditions: OVCAR-8, 48 h, read-out: Activity
[8] = system: OVCAR-4; test: Growth inhibition of human OVCAR4 cells assessed as cell viability at 1 uM incubated for 48 hrs by sulforhodamine B assay; conditions: OVCAR-4, 48 h, read-out: Activity
[9] = system: OVCAR-5; test: Growth inhibition of human OVCAR5 cells assessed as cell viability at 100 uM incubated for 48 hrs by sulforhodamine B assay; conditions: OVCAR-5, 48 h, read-out: Activity
[10] = system: OVCAR-3; test: Growth inhibition of human OVCAR3 cells assessed as cell viability at 100 uM incubated for 48 hrs by sulforhodamine B assay; conditions: OVCAR-3, 48 h, read-out: Activity
[11] = system: HOP-62; test: Growth inhibition of human HOP62 cells assessed as cell viability at 0.1 uM incubated for 48 hrs by sulforhodamine B assay; conditions: HOP-62, 48 h, read-out: Activity
[12] = system: SW-620; test: Growth inhibition of human SW620 cells assessed as cell viability at 0.001 uM incubated for 48 hrs by sulforhodamine B assay relative to control; conditions: SW-620, 48 h, read-out: Activity
[13] = system: CCRF-CEM; test: Growth inhibition of human CCRF-CEM cells assessed as cell viability at 100 uM incubated for 48 hrs by sulforhodamine B assay; conditions: read-out: Activity
[14] = system: 786-0; test: Growth inhibition of human 786-0 cells incubated for 48 hrs by sulforhodamine B assay; conditions: 786-0, 48 h; procedure, shortened: as §1
[15] = system: M14; test: Growth inhibition of human M14 cells assessed as cell viability at 0.001 uM incubated for 48 hrs by sulforhodamine B assay relative to control; conditions: M14, 48 h, read-out: Activity
[16] = system: A549; test: Growth inhibition of human A549/ATCC cells incubated for 48 hrs by sulforhodamine B assay; conditions: A549, 48 h; procedure, shortened: as §1
[17] = system: SF-539; test: Growth inhibition of human SF539 cells assessed as cell viability at 0.1 uM incubated for 48 hrs by sulforhodamine B assay; conditions: SF-539, 48 h, read-out: Activity
[18] = system: ACHN; test: Growth inhibition of human ACHN cells assessed as cell viability at 0.001 uM incubated for 48 hrs by sulforhodamine B assay relative to control; conditions: read-out: Activity
[19] = system: MDA-MB-435; test: Growth inhibition of human MDA-MB-435 cells assessed as cell viability at 100 uM incubated for 48 hrs by sulforhodamine B assay; conditions: MDA-MB-435, 48 h, read-out: Activity
[20] = system: OVCAR-4; test: Growth inhibition of human OVCAR4 cells assessed as cell viability at 0.1 uM incubated for 48 hrs by sulforhodamine B assay; conditions: OVCAR-4, 48 h, read-out: Activity
[21] = system: K562; test: Growth inhibition of human K562 cells assessed as cell viability at 0.1 uM incubated for 48 hrs by sulforhodamine B assay; conditions: K562, 48 h, read-out: Activity
[22] = system: BT-549; test: Growth inhibition of human BT549 cells assessed as cell viability at 0.001 uM incubated for 48 hrs by sulforhodamine B assay relative to control; conditions: BT-549, 48 h, read-out: Activity
[23] = system: 786-0; test: Growth inhibition of human 786-0 cells assessed as cell viability at 100 uM incubated for 48 hrs by sulforhodamine B assay; conditions: 786-0, 48 h, read-out: Activity; procedure, shortened: as §1
[24] = system: LOX IMVI; test: Growth inhibition of human LOXIMVI cells assessed as cell viability at 0.001 uM incubated for 48 hrs by sulforhodamine B assay relative to control; conditions: read-out: Activity
[25] = system: NCI-H460; test: Growth inhibition of human NCI-H460 cells assessed as cell viability at 0.001 uM incubated for 48 hrs by sulforhodamine B assay relative to control; conditions: NCI-H460, 48 h, read-out: Activity
[26] = system: HCC 2998; test: Growth inhibition of human HCC2998 cells assessed as cell viability at 100 uM incubated for 48 hrs by sulforhodamine B assay; conditions: HCC 2998, 48 h, read-out: Activity
[27] = read-out: LC50 (the source's name)
[28] = read-out: pLC50 (the source's name) (converted)

With CC1=C(C(=O)OCc2ccccc2)C(c2ccc3c(c2)OCO3)n2c(nc3ccccc32)N1 (racemic) as the compound, how does the viability at 100 µM [1] read?
The viability at 100 µM was 20%.

And the viability at 1 µM [2]?
Its viability at 1 µM is 19%.

And the GI50 ([3]; read-out: GI50)?
The GI50 was 1.71 µM.

What about the CC50 [3, 27] of the same compound?
The CC50 was greater than 100 µM.

And the TGI ([3]; read-out: TGI)?
The TGI was greater than 100 µM.

And the GI50 ([3]; read-out: pGI50 (converted))?
The GI50 was 1.7 µM.

What about the CC50 [3, 28] of the same compound?
The CC50 was greater than 100 µM.

And the TGI ([3]; read-out: pTGI)?
The TGI was greater than 100 µM.

What about the viability at 100 µM [4] of the same compound?
The viability at 100 µM was 10%.

And the viability at 100 µM [5]?
The viability at 100 µM was 53%.

And the GI50 ([6]; read-out: GI50)?
Its GI50 is 0.33 µM.

And the CC50 [6, 27]?
Its CC50 is greater than 100 µM.

And the TGI ([6]; read-out: TGI)?
The TGI was greater than 100 µM.

What about the GI50 ([6]; read-out: pGI50 (converted)) of the same compound?
Its GI50 is 0.331 µM.

And the CC50 [6, 28]?
Its CC50 is greater than 100 µM.

What about the TGI ([6]; read-out: pTGI) of the same compound?
The TGI was greater than 100 µM.

What about the viability at 1 µM [7] of the same compound?
The viability at 1 µM was 38%.

What about the viability at 1 µM [8] of the same compound?
Its viability at 1 µM is 61%.

What about the viability at 100 µM [9] of the same compound?
The viability at 100 µM was 51%.

What about the viability at 100 µM [10] of the same compound?
Its viability at 100 µM is -10%.

What about the viability at 0.1 µM [11] of the same compound?
Its viability at 0.1 µM is 96%.

What about the viability at 0.001 µM [12] of the same compound?
Its viability at 0.001 µM is 98%.

What about the viability at 100 µM [13] of the same compound?
The viability at 100 µM was 18%.

And the GI50 ([14]; read-out: GI50)?
Its GI50 is 0.47 µM.

What about the CC50 [14, 27] of the same compound?
The CC50 was greater than 100 µM.

What about the TGI ([14]; read-out: TGI) of the same compound?
The TGI was greater than 100 µM.

And the GI50 ([14]; read-out: pGI50 (converted))?
Its GI50 is 0.468 µM.

And the CC50 [14, 28]?
The CC50 was greater than 100 µM.

What about the TGI ([14]; read-out: pTGI) of the same compound?
Its TGI is greater than 100 µM.

And the viability at 0.001 µM [15]?
Its viability at 0.001 µM is 93%.

What about the GI50 ([16]; read-out: GI50) of the same compound?
Its GI50 is 0.68 µM.

What about the CC50 [16, 27] of the same compound?
The CC50 was greater than 100 µM.

And the TGI ([16]; read-out: TGI)?
The TGI was greater than 100 µM.

What about the GI50 ([16]; read-out: pGI50 (converted)) of the same compound?
The GI50 was 0.676 µM.

What about the CC50 [16, 28] of the same compound?
The CC50 was greater than 100 µM.

And the TGI ([16]; read-out: pTGI)?
The TGI was greater than 100 µM.

And the viability at 0.1 µM [17]?
Its viability at 0.1 µM is 92%.

What about the viability at 0.001 µM [18] of the same compound?
The viability at 0.001 µM was 99%.

And the viability at 100 µM [19]?
Its viability at 100 µM is -7%.

What about the viability at 0.1 µM [20] of the same compound?
Its viability at 0.1 µM is 90%.

What about the viability at 0.1 µM [21] of the same compound?
The viability at 0.1 µM was 82%.

And the viability at 0.001 µM [22]?
Its viability at 0.001 µM is 95%.

And the viability at 100 µM [23]?
The viability at 100 µM was 22%.

What about the viability at 0.001 µM [24] of the same compound?
The viability at 0.001 µM was 93%.

And the viability at 0.001 µM [25]?
Its viability at 0.001 µM is 98%.

And the viability at 100 µM [26]?
The viability at 100 µM was 46%.

— ChEMBL document CHEMBL4406880, “Design, synthesis, and bioactivity of dihydropyrimidine derivatives as kinesin spindle protein inhibitors” (Bioorg Med Chem, 2019)
